Measurements published in PubChem BioAssay AID804 (SRMLSC, 2007).
In all, about 140,000 compounds went through this assay and about 710 (0.51%) were called active. Only a selection was taken, and actives are over-represented in it overall. Unmarked numbers belong to inactive results.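 Rule for the calls: active = inhibition above a set limit, 3 SD over the mean compound inhibition (cut at about 44% in these data); inactive = the rest.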

test: growth inhibitors of yeast BB579 in restrictive medium, primary screen, yeast lifespan-shortening project, S. cerevisiae (AID 804); settings: OD615, 48 h, at 10 µM, active compounds read high
How it was run: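 Assay system – yeast BB579 (DeaD) · Dosing – single compound dose of 10 µM, 0.25% DMSO final · Detection – OD615 turbidity measurement · Buffer or medium – CSMM-D restrictive synthetic medium containing dextrose (glucose) · Benchmarks – positive control amphotericin B 10 µg/mL · Incubation – 48 h exposure, 30 °C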

Compound	inhibition
Cc1cc(Cl)ccc1NC(=S)N1CCC(C(N)=O)(N2CCCCC2)CC1	1.37%
COc1ccc(CN2CN(C(C)C)CSC2=S)cc1	68.5% (active)
Cc1ccc(-c2nn(-c3ccccc3)cc2C(=O)Nc2cccc(S(=O)(=O)N3CCOCC3)c2)cc1	-29%
O=C(Nc1nnc(C2CC2)s1)c1ccccn1	62% (active)
CC(C)c1nc2ccc(C(=O)O)cc2[nH]1	-7.86%
Cc1ccc(NC(=O)c2cccs2)cc1S(=O)(=O)N(C)C	-35.7%
Cc1ncc(CC(=O)n2cc(C(=O)c3cc(Cl)ccc3O)cn2)s1	68.2% (active)
Cc1ccc(C(=O)OCc2nc(N)nc(Nc3ccccc3C)n2)cc1	-34.8%
CCc1cc(C(N)=O)c(NC(=O)c2ccc(OC)cc2)s1	13.8%
O=C(CCc1nc2ccccc2c(=O)[nH]1)OCC(=O)c1cccc(Cl)c1	-13.4%
CC1(C)CC(=O)C(N=Nc2ccc(S(=O)(=O)N3CCCCCC3)cc2)=C(O)C1	-5.4%
O=C1OC(OC(=O)c2ccccc2Br)C(N2CCOCC2)=C1Cl (stereo unspecified)	-32.6%
Oc1c(Cl)cc(Cl)c(Cl)c1Cc1c(O)c(Cl)cc(Cl)c1Cl	71.3% (active)
CCC(NC(=O)c1ccccc1NC(=O)c1ccccc1)C(=O)NNC(=O)CSc1nc2ccccc2o1 (stereo unspecified)	-6.61%
O=C(Nc1ccc([N+](=O)[O-])cc1)C1(c2ccccc2)CCOCC1	-16.4%
Cc1ccc(-n2c(SCC(=O)N3c4ccccc4Sc4ccccc43)nnc2-c2ccncc2)cc1	-47.4%
CCC(=O)Nc1c(S(=O)(=O)c2ccccc2)c2nc3ccccc3nc2n1Cc1ccccc1	-16.3%
Clc1cccc(CN2COc3c(cc(Cl)c4cccnc34)C2)c1	99.4% (active)
O=C(COC(=O)/C=C/c1cn(-c2ccccc2)nc1-c1cccnc1)Nc1ccc(Cl)cc1Cl	-21.4%
COc1ccc(NC(=S)NCc2cccs2)c(OC)c1	-22.6%
Cc1nc(N2CCCC2C(=O)O)c2oc3ccccc3c2n1 (stereo unspecified)	-21.7%
CCCCC1N2CC3([N+](=O)[O-])CN1CC([N+](=O)[O-])(C2)C3(C)C (stereo unspecified)	-27.8%
Cc1cc(C)cc(OCC(=O)Nc2nc3ccc([N+](=O)[O-])cc3s2)c1	-41.2%

Compound	inhibition
Cc1cc(Br)ccc1NC(=O)C1CCCO1 (stereo unspecified)	-21.5%
COc1ccc(CCNC(=O)c2ccco2)cc1	-10.2%
O=C(c1cccc(C(=O)N2CCN(c3ccc(F)cc3)CC2)c1)N1CCN(c2ccc(F)cc2)CC1	-61.4%
CCc1ccc(NC(=O)CC2C(=O)NCCN2C(=S)Nc2ccccc2)cc1 (stereo unspecified)	-24.6%
O=C(Cc1ccc(Cl)c(Cl)c1)Nc1ccc(SC(F)F)cc1	-39.5%
COc1cc(/C=C2\SC(=S)N(Nc3ncc(C(F)(F)F)cc3Cl)C2=O)cc(OC)c1OC	-16.3%
C/C(CC(=O)Nc1ccc(Cl)cc1)=N\NC(=O)C(=O)NCCO	-6.42%
O=C(Cc1c[nH]c2ccccc12)N/N=C/c1cccc(F)c1	-39.1%
COc1cccc(/C=N/Nc2ncc(C(F)(F)F)cc2Cl)c1O	64.1% (active)
C=CCN(CC=C)S(=O)(=O)c1ccc(C(=O)Nc2nc3c(s2)CCc2ccccc2-3)cc1	-67.9%
CCN(CC)c1ccc(S(=O)(=O)N2CCOCC2)cc1NC(=O)CSc1cccc[n+]1[O-]	89% (active)
C#CCCCc1nc2ccccc2c(=O)n1N	-33.7%
COC(=O)c1ccccc1NC(=S)NC(=O)c1ccccc1F	-31.5%
O=c1[nH]cnc2c1c(-c1ccccc1)cn2-c1ccc(F)cc1	-19.6%
O=C1C=C(c2ccc(Cl)cc2)C(=O)N1Nc1ccccc1	98.1% (active)
N=c1oc2ccccc2cc1C(=O)N/N=C/c1ccccc1	-35.6%
CCCCC(O)(CCCC)C(=O)NN(C(=O)CCl)c1ccccc1	-4.22%
O=C(CC(O)(C(F)(F)F)C(F)(F)F)Nc1ccc(Cl)c(Cl)c1	80.1% (active)
CCOc1cc(N2CCOCC2)c(OCC)cc1NC(=O)COC(=O)[C@H](Cc1c[nH]c2ccccc12)NC(C)=O	-16%
COc1cccc(/C=N\NC(=O)C2=NNC(=O)C2C)c1O (stereo unspecified)	1.19%
COc1ccc(-n2nnnc2-c2nc3ccccc3s2)cc1	-33.6%
COc1ccc(C2Nc3ccccc3C(=O)N2c2ccc(F)cc2)cc1Cn1nnc2ccccc21 (stereo unspecified)	-29.1%
Cc1ccc(N2C(=O)C(NC(=O)c3c(F)cccc3F)(C(F)(F)F)C3=C2CC(C)(C)CC3=O)cc1 (stereo unspecified)	-1.52%

Compound	inhibition
CCC(=O)/C=C1\Sc2ccccc2N1CC	-18.9%
CCN(CC)CCn1c2ccc(Cl)cc2c2nc(C)sc21	-1.41%
Oc1ccc(Br)cc1C=Nc1ccc2[nH]ncc2c1	-67.6%
Cc1cc2cc(CNC(=O)c3cccs3)ccc2[nH]1	-4.49%
COc1ccc2nc(Nc3nc(-c4cc5ccccc5oc4=O)cs3)sc2c1	-1.96%
CCNC(=O)NC(=O)C(C)OC(=O)C1CCN(S(=O)(=O)c2ccccc2F)CC1 (stereo unspecified)	6.21%
N#C/C(=C/c1cccc([N+](=O)[O-])c1)c1nnc2n1CCCCC2	-18.8%
COc1ccc([C@H]2[C@H](C(C)=O)N3N=Cc4ccccc4C3C23C(=O)OC(C)(C)OC3=O)cc1 (stereo partly specified)	-14.6%
COc1ccc(S(=O)(=O)N2CN(CCc3ccc(OC)c(OC)c3)c3nc4ccccc4nc32)cc1	-25.7%
CNc1ccc(NC(C)=O)cc1[N+](=O)[O-]	-4.52%
Cc1c(Cl)cccc1NC(=O)Nc1ccc(C(=O)N2CCCC2)cc1	-7.32%
O=C(C1CCCO1)N1CCN(C(=S)Nc2cccc(Cl)c2)CC1 (stereo unspecified)	-3.25%
CCOC(=O)c1cnc(-n2nc(C)cc2C)nc1NNc1cc(C)nc(-c2ccccc2)n1	63.6% (active)
COc1ccccc1CN(C)C(=O)C1(c2ccc(Cl)cc2)CC1	-2.98%
COCC(=O)Nc1cc(C(=O)OC)cc(C(=O)OC)c1	6.64%
COc1cccc(N(C(=O)C2COc3ccccc3O2)C(C(=O)NC2CCCCC2)c2ccc(O)cc2)c1 (stereo unspecified)	-6.16%
CC(CNc1ccc([N+](=O)[O-])c2cccnc12)Nc1c([N+](=O)[O-])cc(C(F)(F)F)cc1[N+](=O)[O-] (stereo unspecified)	-23.5%
CCn1ncc(CNC(=O)C2(C)CC2(Br)Br)c1C (stereo unspecified)	-38.8%
CCCc1ccc(OCC(=O)NNC(=S)NC(=O)c2ccco2)cc1	98.5% (active)
COc1ccc(C(=O)C[n+]2ccc(C)cc2)cc1	-28.4%
CCc1cccc(CC)c1NC(=S)NCc1ccc2[nH]c(C)cc2c1	54.3% (active)
COc1ccc(/C=C/C(=O)c2cc(Br)ccc(=O)c2O)cc1	96% (active)
COc1cc(/C=C/C(=O)OCC(=O)Nc2cccc(Oc3ccccc3)c2)ccc1O	-29.9%

Compound	inhibition
CC(=O)NC1=NN(C(C)=O)C(C)(c2ccc(C)cc2)S1 (stereo unspecified)	-33.1%
COc1cccc(NC(=S)NC(=O)c2c(Cl)c(C)nn2C)c1	-62.5%
COc1ccc2nc(SCc3ccccc3)nc(C)c2c1	-34.5%
Cc1c(C=O)c2ccccn2c1C(=O)c1ccncc1	43.9% (active)
Cc1ccc(OCC(=O)Nc2ccccc2Sc2ccc(Cl)cc2)c([N+](=O)[O-])n1	-29.5%
CCOc1ccc(/C=N/NC(=O)C(C)Sc2ccccn2)cc1OCC (stereo unspecified)	-33.6%
COc1ccc(/C=C/C(=O)c2ccc(OC)cc2O)cc1	-54.2%
CCN1/C(=C/c2ccc3ccc(C)cc3[n+]2CC)Sc2ccccc21	82.5% (active)
Cc1scc(C(=O)NNC(=S)NCc2ccccc2)c1C	-2.5%
COc1ccc(NC(=O)Nc2ccc3nc(C)c(C)nc3c2)cc1	-50.2%
COCC(C)n1c(C)cc(C(=O)CSc2cc(C)c3ccccc3n2)c1C (stereo unspecified)	-56.2%
CCc1c(C)sc(NC(=O)/C=C/c2ccc3c(c2)OCO3)c1C(=O)OC	-27.2%
CC(=O)c1c(N2CCN(c3ccc(F)cc3)CC2)nc(=S)n(-c2ccccc2)c1C	-54.2%
CCc1ccc2c(c1)C1(NN=C(c3ccccc3)S1)C(=O)N2 (stereo unspecified)	94.7% (active)
COc1cc(Br)cc(/C=N/c2ncn[nH]2)c1O	54.7% (active)
O=C(COC(=O)/C=C/c1cccc(Cl)c1)NCCc1ccccc1	-16.6%
O=C(CN1CCN(c2ccc(O)cc2)CC1)Nc1cc(S(=O)(=O)N2CCOCC2)ccc1Cl	-37.9%
CC1CCN(c2ccc(C(=O)Nc3nnc(C4CC4)s3)cc2[N+](=O)[O-])CC1	-33%
NC1=C([N+](=O)[O-])C(c2ccccc2)C2=C(CCCC2=O)O1 (stereo unspecified)	-44.3%
COc1cccc(NC(=S)N(CCc2c(C)[nH]c3ccccc23)Cc2ccco2)c1	-16.9%
COC(=O)c1sc2ncccc2c1OCc1ccc(Cl)cc1Cl	-44.1%
COC(=O)C(NC(=O)c1ccc(OC)cc1)(Nc1ncc(S(=O)(=O)c2ccc([N+](=O)[O-])cc2)s1)C(F)(F)F (stereo unspecified)	-39.1%
